Screening results: PubChem, several laboratories
Sampled rows, rich in hits. Any-hit rate of the full collection: about 4.1%.
KCNQ1 inh – inhibitors of human KCNQ1 potassium channel; P51787; B-score at 10 µM; AID 2642; CHO-K1 KCNQ1, FluxOR thallium flux fluorescence; active compounds read high; 1.3% of 310,000 active;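 active = compounds whose thallium flux B-score, printed positive for inhibition, exceeds three library SD while starting fluorescence stays within three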;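 note: channel opened by potassium depolarization with thallium stimulus after 20 min compound exposure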
hERG protect – hERG (human) protection from proarrhythmic block; AID 1511; activation (rescue from dofetilide block), less the hit threshold, % at 10 µM; CHO-hERG, FluxOR thallium flux, dofetilide IC70 present; 0.51% of 310,000 active; Q12809;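 active = activation above the mean of controls blocked by dofetilide plus 5 SD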;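 note: thallium influx through hERG after potassium depolarization seen as dye fluorescence rise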
KCNK3 inh – human KCNK3 channel inhibition, primary screen. O14649. 0.84% of 340,000 active. B-score at 10 µM. CHO-KCNK3 thallium flux, FluxOR fluorescence; active compounds read low;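 active = B-score under library mean minus 4 SD, starting fluorescence ratio at most library mean plus 5 SD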;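 note: more negative B-score means stronger inhibition of thallium flux through KCNK3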
Target sequence (O14649 whole entry, looked up): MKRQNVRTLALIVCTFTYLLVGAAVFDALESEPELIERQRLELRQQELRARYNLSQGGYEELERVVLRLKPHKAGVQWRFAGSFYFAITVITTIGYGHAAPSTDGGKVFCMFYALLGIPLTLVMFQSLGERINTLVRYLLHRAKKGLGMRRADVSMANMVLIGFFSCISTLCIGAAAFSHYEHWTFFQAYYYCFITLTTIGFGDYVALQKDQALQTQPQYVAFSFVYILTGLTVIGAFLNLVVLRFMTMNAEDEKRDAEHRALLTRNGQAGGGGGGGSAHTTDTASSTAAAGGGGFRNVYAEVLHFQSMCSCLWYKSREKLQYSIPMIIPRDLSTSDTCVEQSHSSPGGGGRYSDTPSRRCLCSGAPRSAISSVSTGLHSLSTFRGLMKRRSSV
KCNK9 block – inhibitors of human KCNK9 two-pore domain potassium channel. Q9NPC2. HEK293 KCNK9, FluxOR thallium flux fluorescence; active compounds read low. B-score at 10 µM. 1.2% of 310,000 active. AID 488922;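 active = ratio B-score over 3 SD below the library mean, with starting fluorescence within 5 SD of its mean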;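 note: negative B-score means less thallium flux so channel inhibition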
Cl transport mod – modulators of human KCC2 chloride dependent transport; Q9H2X9; KCC2 cells, thallium flux FluoZin-2 fluorescence; B-score of Tl+ flux slope (higher = more flux/activation; lower = inhibition) at 10 µM; 2.2% of 190,000 active; AID 1456;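 active = thallium flux slope and its plate-corrected score both differing from the plate sample mean at a set confidence after two filtering rounds, in either direction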;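 note: slope of fluorescence scaled to starting intensity during 10 to 20 s after thallium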
KCNQ1 pot – potentiators or activators of human KCNQ1 potassium channel. CHO-K1 KCNQ1, thallium flux FluxOR fluorescence; active compounds read high. B-score at 10 µM. 0.35% of 310,000 active. AID 2648;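 active = fluorescence ratio B-score, a plate-corrected score, at least three library SD, with initial intensity B-score within 5 SD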
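assay system = CHO-K1 cells stably expressing KCNQ1 | medium = assay buffer, equal DMSO in all wells | timing = 37 °C overnight plating, 90-min dark dye load, 20-min compound pretreatment | measured by = kinetic FluxOR thallium fluorescence, 10-s 1-Hz baseline, 110-s post-stimulus read | measure = fluorescence change relative to baseline, converted to B score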
KCNQ1 inh valid – confirmation of human KCNQ1 potassium channel inhibitors. KCNQ1 cell line, FluxOR thallium flux fluorescence. shares compounds with KCNQ1 inh. AID 588353. 93% of 1,600 active. inhibition, % at 10 µM;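 active = primary screen active, with duplicate mean exceeding buffer control mean plus 3 SD of buffer wells, cut at about 28% in these data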;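 note: 0% = buffer control ratio and 100% = XE991 inhibitor control ratio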
CHO KCNQ1 ctr – counter-screen for KCNQ1 inhibitors: effect in parental CHO cells; 21% of 1,600 active; shares compounds with KCNQ1 inh; fluorescence ratio (Tl flux) at 10 µM; parental CHO-K1, FluxOR thallium flux fluorescence ratio; active compounds read low; zero means no signal rise above baseline;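 active = mean of duplicate thallium-flux fluorescence ratios in parental host cells more than 5 SD below the buffer control mean, cut at about 0.38 in these data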;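 note: ratio is peak minus minimum fluorescence divided by baseline fluorescence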
KCNQ1 ephys val – blocks human KCNQ1 current in automated patch clamp; shares compounds with KCNQ1 inh; KCNQ1-CHO cells; calls only at 10 µM; 20% of 490 active;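 active = KCNQ1 current drop exceeding 3 SD of negative control wells, seen in both duplicate runs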;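 note: steady state current during a 2 s step from -80 to +40 mV; negative values mean current inhibition and positive values mean potentiation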
KCNQ2 spec – selectivity of KCNQ1 inhibitors: inhibition of rat KCNQ2 channel; KCNQ2 cells, FluxOR thallium flux fluorescence; shares compounds with KCNQ1 inh; inhibition, % at 10 µM; 71% of 1,600 active; AID 651746;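 active = mean percent inhibition of the KCNQ2 thallium signal more than 5 SD above the buffer-only control wells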;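 note: KCNQ2 expressed in CHO cells; 0% = buffer control wells and 100% = XE-991 inhibitor control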
KCNQ1-KCNE1 inh – KCNQ1 inhibitor that also blocks human KCNQ1/KCNE1 channel. shares compounds with KCNQ1 inh. KCNQ1/KCNE1 cells, FluxOR thallium flux fluorescence. inhibition, % at 10 µM. 77% of 1,600 active. AID 652147;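 active = mean percent inhibition of duplicate wells above the buffer-only control mean plus 3 SD of those controls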;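 note: 0% = buffer only wells and 100% = XE-991 inhibitor control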
KCNK9 inh conf – confirmation of human KCNK9 potassium channel inhibitors. 43% of 4,900 active. inhibition, % at 10 µM. AID 492992. shares compounds with KCNK9 block. HEK293 KCNK9 cells, FluxOR thallium flux fluorescence;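 active = thallium signal inhibited by more than 5 SD of the compound-free buffer control wells, on both duplicate plates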;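 note: 0% = assay buffer control wells without compound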
Kir21 sel – selectivity of KCNK9 modulators against mouse Kir2.1 | shares compounds with KCNK9 block | Kir2.1 cells, FluxOR thallium flux fluorescence | inhibition, % at 10 µM | 4% of 4,900 active | AID 492993;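 active = thallium signal drop more than 5 SD beyond the mean of the no-compound control wells, seen in both duplicate plates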;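 note: signal is fluorescence rise after thallium addition divided by baseline fluorescence; plate controls were assay buffer only for no effect and full block by chlorpromazine control for full effect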
Target sequence (P35561 whole entry, looked up): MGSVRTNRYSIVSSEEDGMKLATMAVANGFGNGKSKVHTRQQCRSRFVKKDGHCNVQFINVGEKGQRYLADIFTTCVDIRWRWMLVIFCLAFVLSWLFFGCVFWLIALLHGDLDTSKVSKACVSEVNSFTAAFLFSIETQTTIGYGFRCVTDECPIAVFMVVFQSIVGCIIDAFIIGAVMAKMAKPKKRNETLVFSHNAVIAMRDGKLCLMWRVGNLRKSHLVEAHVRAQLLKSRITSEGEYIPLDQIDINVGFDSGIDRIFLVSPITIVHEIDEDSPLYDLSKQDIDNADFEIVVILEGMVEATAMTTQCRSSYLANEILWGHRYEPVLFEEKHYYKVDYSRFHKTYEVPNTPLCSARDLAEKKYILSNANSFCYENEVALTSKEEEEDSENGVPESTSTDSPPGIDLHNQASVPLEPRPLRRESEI
KCNK9 uninduced – non-induced cell nonspecific activity of KCNK9 modulators. non-induced KCNK9-HEK293, FluxOR thallium flux. 40% of 4,900 active. shares compounds with KCNK9 block. AID 492997. inhibition, % at 10 µM;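 active = thallium signal drop beyond 5 SD of the untreated control mean, on both duplicate plates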;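 note: plate controls were buffer only IC0 wells for no effect and SID17386958 at its maximal inhibitory level for full effect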
KCNK3 confirm – human KCNK3 channel inhibition, confirmation assay | CHO-KCNK3 thallium flux, FluxOR fluorescence; 0% buffer, 100% carvedilol maximal block | shares compounds with KCNK3 inh | AID 651638 | ratio percent of control, % at 10 µM | 99% of 2,400 active;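 active = ratio percent of control, averaged over triplicates, above buffer control mean plus 5 SD, cut at about 64% in these data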;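 note: ratio is the fluorescence rise from min to max over baseline after thallium stimulus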
KCNK3 uninduced – activity in cells without induced KCNK3 expression; AID 651747; shares compounds with KCNK3 inh; non-induced KCNK3 parental cells, FluxOR thallium flux; active compounds read low; 40% of 2,400 active; thallium flux ratio (lower = more inhibition) at 10 µM;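 active = thallium flux ratio, averaged over three wells, more than 5 SD below the buffer control mean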;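 note: host cells are CHO cells without KCNK3 induction; ratio is peak minus trough fluorescence over baseline then normalized to buffer controls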
* hit, by the source's call; i = inactive; . = no result given; + = active, no number.

SMILES | KCNQ1 inh | hERG protect | KCNK3 inh | KCNK9 block | Cl transport mod | KCNQ1 pot | KCNQ1 inh valid | CHO KCNQ1 ctr | KCNQ2 spec | KCNQ1-KCNE1 inh | KCNK3 confirm | KCNK3 uninduced | others
Cc1ccc(Nc2nc(NCCO)c3ccccc3n2)cc1C | 7* | -20 | -12* | i | . | i | 102* | 0.39 | 66%* | 84%* | 128* | i | KCNQ1 ephys val=i
Nc1ccc(C23CC4CC(CC(CO)(C4)C2)C3)cc1 | i | -8 | i | i | -1.2 | i | . | . | . | . | . | .
CC(=O)Nc1ccc(Nc2cc(C(C)C)nc3c(-c4ccccc4)c(C)nn23)cc1 | 7* | -13 | -12* | i | -0.7 | i | 118* | 0.38* | 77%* | 134%* | 123* | i
Cc1sc2ncn(CC(=O)N3CCCCC3)c(=O)c2c1C | i | -1 | i | i | -0.023 | i | . | . | . | . | . | .
O=C(c1ccc(Cl)cc1)C1CCCN(Cc2cccn2-c2ccccn2)C1 (stereo not given) | i | -20 | i | i | -0.41 | i | . | . | . | . | . | . | KCNK9 inh conf=i;Kir21 sel=i;KCNK9 uninduced=i
O=C(CSc1nc2ccccc2nc1N1CCCCC1)Nc1ccc(F)cc1 | 13* | -9 | -9.8* | -6.9* | . | i | 108* | 0.41 | 97%* | 158%* | 137* | 0.12* | KCNQ1 ephys val=i
Cc1cc(OCC(=O)Nc2ccncc2)c(C)cc1Br | 8* | -16 | -9.2* | i | -1.2 | i | 132* | 0.49 | 108%* | 44%* | 122* | i | KCNQ1 ephys val=i
CCOC(=O)c1c(C)n(-c2ccc(C)cc2)c2ccc(O)c(CN(C)C)c12 | 6* | -24 | -9.8* | i | 0.28 | i | 38* | 0.48 | i | i | 117* | 0.15*
CCOC(=O)C1(CCOc2ccccc2)CCN(Cc2ccncc2)CC1 | i | -9 | i | i | 0.24 | i | . | . | . | . | . | .
Cc1ccc(-c2nc3ccccn3c2NCc2ccc3c(c2)OCO3)cc1 | 10* | -44 | -9.9* | -17* | -1.3 | i | 118* | 0.39 | 113%* | 188%* | 143* | i | KCNQ1 ephys val=i;KCNK9 inh conf=52%*;Kir21 sel=i;KCNK9 uninduced=i
COc1cccc(NC(=O)Nc2ccc(C(C)(C)C)cc2)c1 | 13* | -30 | -13* | i | 1 | i | 152* | 0.35* | 109%* | + | 134* | 0.13*
Cc1ccc(CN2CCNC(=O)C2CC(=O)NCc2cc(C)n(C)n2)cc1 (stereo not given) | i | -6 | i | i | . | i | . | . | . | . | . | .
CCc1ccc(NC(=O)c2ccc(C3SCC(=O)N3CCc3ccccc3)cc2)cc1 (stereo not given) | i | -13 | i | i | 0.98 | i | . | . | . | . | . | . | KCNK9 inh conf=i;Kir21 sel=i;KCNK9 uninduced=i
S=C(NCc1ccccc1)NC1CCSc2ccccc21 (stereo not given) | i | -4 | i | i | . | i | . | . | . | . | . | .
CC(C)Cc1nc(N2CCN(C(=O)c3ccco3)CC2)c(C#N)c2c1CCCC2 | 11* | -9 | -10* | -16* | . | i | 116* | 0.32* | 117%* | i | 66* | i | KCNK9 inh conf=34%*;Kir21 sel=i;KCNK9 uninduced=28%*
O=C(Nc1cccnc1)c1cc(-c2cccc(Br)c2)nc2ccccc12 | 15* | -18 | -12* | -9.2* | . | i | 148* | 0.31* | 130%* | 195%* | 156* | 0.1* | KCNK9 inh conf=i;Kir21 sel=i;KCNK9 uninduced=38%*
O=C(c1ccc(C(F)(F)F)cc1)C1CCCN(Cc2cccn2-c2ncccn2)C1 (stereo not given) | i | -16 | i | i | 1.2 | i | . | . | . | . | . | . | KCNK9 inh conf=i;Kir21 sel=i;KCNK9 uninduced=i
CC(=O)Nc1ccc(NC(=O)Nc2ccc3c(c2)N(C)C(=O)CS3)cc1 | i | -6 | i | i | 0.64 | i | . | . | . | . | . | .
COC(=O)c1ccc(NC(=O)Nc2ccc([N+](=O)[O-])cc2)cc1 | i | -15 | i | i | . | i | . | . | . | . | . | .
Cc1sc2ncnc(N3CCC(C(=O)Nc4cc(Cl)ccc4Cl)CC3)c2c1C | 11* | -15 | -10* | i | . | i | 71* | 0.46 | 123%* | 99%* | 127* | 0.13*
CC(=O)OCCCN(C)CC/C=C1/c2ccccc2CSc2ccccc21 | i | -11 | i | i | . | i | . | . | . | . | . | . | KCNK9 inh conf=i;Kir21 sel=i;KCNK9 uninduced=i
Cc1cc(C)c(S(=O)(=O)N2CCN(C(=O)c3cc4ccccc4oc3=O)CC2)c(C)c1 | . | . | i | . | . | . | . | . | . | . | . | .
Cc1nc2ccc(S(=O)(=O)Nc3cccc(-c4nc5cccnc5s4)c3C)cc2s1 | 12* | -21 | -9.6* | i | -3.5 | i | 145* | 0.32* | 105%* | + | 114* | i
O=C(Nc1cccc(Cl)c1N1CCCC1)c1cc2ccccc2o1 | i | -13 | i | i | 0.29 | i | . | . | . | . | . | .
Cc1cc(NC(=O)Nc2cccc(Cl)c2)n(-c2ccccn2)n1 | 14* | -21 | -11* | -13* | . | i | 192* | 0.39 | 125%* | + | 126* | i | KCNQ1 ephys val=i;KCNK9 inh conf=54%*;Kir21 sel=i;KCNK9 uninduced=32%*
C/C(=N\NC(=S)NCCc1ccccc1)c1ccc(Cl)cc1Cl | i | -2 | i | i | . | i | . | . | . | . | . | . | KCNK9 inh conf=i;Kir21 sel=i;KCNK9 uninduced=i
CCCCNC(=S)N1CCn2cccc2C1c1ccc(F)cc1 (stereo not given) | 6* | -23 | -9.7* | -14* | 1 | i | 92* | 0.42 | 81%* | 70%* | 134* | 0.15* | KCNQ1 ephys val=i;KCNK9 inh conf=56%*;Kir21 sel=i;KCNK9 uninduced=41%*
